Data set [1] in a line: Drug uptake in mouse peritoneal macrophages assessed as dimer to monomer peptide ratio at 100 uM after 24 hrs at 37 degC by HPLC analysis. The note with it: peritoneal macrophage cell. The data set is classed as ADME, cell-based. Summed up:
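Macrophages were elicited in 8–12-week-old female BALB/c mice with 4% thioglycolate i.p. and harvested by lavage 4 days later. Cells were seeded at 300,000 per well for 24 h, then given unlabeled peptide in DMEM for 24 h at 37°C. Lysates were run on reverse-phase HPLC at A280. Monomer (17.5 min) and dimer (17.75 min) peak areas were compared with a standard curve. Concentration assumed 1 pl per cell; values are means of three determinations.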

The subject of a further data set is J774.A1. Description: Drug uptake in mouse J774A1 cells assessed as total peptide concentration at 100 uM after 5 hrs at 4 degC by HPLC analysis. The data set is classed as ADME, cell-based. The note with it: j774.a1, 5 h. Summed up:
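J774A.1 cells were incubated with unlabeled peptide for 5 or 24 h at 37°C or 4°C, washed in ice-cold PBS and lysed with NP-40 buffer. Lysates were run on reverse-phase HPLC with an acetonitrile/0.1% TFA gradient and A280 fractions. Monomer (~17.5 min) and dimer (~17.75 min) peak areas were compared against a standard curve. Intracellular mM was calculated using 300,000 cells and 1 pl/cell, with concentration expressed as monomer mass.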

Another data set has as its system Salmonella typhimurium. Description: Antibacterial activity against 10 MOI Salmonella enterica subsp. enterica serovar Typhimurium G785 transfected with SOS-inducible beta-galactosidase reporter infected in mouse J774A1 cells assessed as SOS induction at 50 uM after 24 hrs postinfection. The data set is classed as functional, J774.A1. Summed up:
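J774A.1 cells infected at MOI 10 with sulA promoter-lacZ reporter strain G785 using the gentamicin-protection protocol, treated with peptide (DMSO vehicle controls) plus 15 μg/ml gentamicin for 4 or 24 h. Released bacteria were plated for colony counts in parallel, and were incubated with 33 μM C12FDG (with 0.2 mM EDTA) in LB for 2 h at 37°C. Flow cytometry gave % fluorescein-positive among LPS-antibody-positive particles; Wilcoxon exact test.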

SMILES strings stand for the structures.

The values below come from ChEMBL document CHEMBL1255440, “An antimicrobial peptide that targets DNA repair intermediates in vitro inhibits Salmonella growth within murine macrophages” (Antimicrob Agents Chemother, 2010).

Regarding `N=C(N)NCCC[C@@H](NC(=O)[C@@H](CS)NC(=O)[C@@H](Cc1ccc(O)cc1)NC(=O)[C@@H](Cc1c[nH]c2ccccc12)NC(=O)[C@@H](CCCNC(=N)N)NC(=O)[C@H](N)Cc1c[nH]c2ccccc12)C(=O)O`, in data set [1], the Ratio is listed as 0.7. In addition, the Drug uptake with J774.A1 amounted to 7.7 mM. Also, in the data set on Salmonella typhimurium, the Activity is on record as 0.4%.
